Measurements published in ChEMBL document CHEMBL4376814, “Novel cyclin-dependent kinase 9 (CDK9) inhibitor with suppression of cancer stemness activity against non-small-cell lung cancer” (Eur J Med Chem, 2019).

Tests used:
[1] = molecular target: Tyrosine-protein kinase HCK (Homo sapiens) (UniProt P08631); test: Inhibition of recombinant human HCK (230 to 497 residues) at 1 uM using Cdc2 peptide as substrate measured after 40 mins in presence of [gamma33P]ATP by scintillation counting method relative to control
[2] = molecular target: Protein kinase C gamma type (Homo sapiens) (UniProt P05129); test: Inhibition of recombinant full-length human PKCgamma at 1 uM using histone H1 as substrate measured after 40 mins in presence of [gamma33P]ATP by scintillation counting method relative to control
[3] = system: Receptor-type tyrosine-protein kinase FLT3 (Homo sapiens), P36888 [D835Y]; test: Inhibition of recombinant human Flt3 (564 to end residues) D835Y mutant at 1 uM using EAIYAAPFAKKK as substrate measured after 40 mins in presence of [gamma33P]ATP by scintillation counting method relative to control
[4] = molecular target: Serine/threonine-protein kinase Nek2 (Homo sapiens) (UniProt P51955); test: Inhibition of recombinant full-length human NEK2 at 1 uM using myelin basic protein as substrate measured after 40 mins in presence of [gamma33P]ATP by scintillation counting method relative to control
[5] = system: TGF-beta receptor type-1 (Homo sapiens), P36897 [T204D]; test: Inhibition of human TGFBR1 T204D mutant (200 to end residues) at 1 uM using casein as substrate measured after 40 mins in presence of [gamma33P]ATP by scintillation counting method relative to control
How it was run: (§1)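 Percent inhibition of kinase activity at a single compound concentration, measured by the outsourced Eurofins KinaseProfiler panel. Values are the mean of two independent experiments.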

[6] = molecular target: Dual specificity protein kinase CLK3 (Homo sapiens) (UniProt P49761); test: Inhibition of full length recombinant human CLK3 at 1 uM using ERMRPRKRQGSVRRRV as substrate measured after 40 mins in presence of [gamma33P]ATP by scintillation counting method relative to control
[7] = system: A549; test: Inhibition of colony formation in human A549 cells after 12 days by crystal violet staining based assay; assay type: functional, cell-based
How it was run: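 Cells exposed to compound, then washed, trypsinized and reseeded at 300 cells per well in 6-well plates. Colonies grew 10-14 days (legend: 12 days), were fixed in methanol 30 min, stained overnight with 0.5% crystal violet and imaged.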

[8] = molecular target: Transcription initiation factor TFIID subunit 1-like (Homo sapiens) (UniProt Q8IZX4); test: Inhibition of recombinant human TAF1L (1428 to end residues) at 1 uM using RRRFRPASPLRGPPK as substrate after 120 mins in presence of [gamma33P]ATP by scintillation counting analysis relative to control
[9] = system: A549; test: Inhibition of tumorsphere formation in human A549 cells after 2 weeks by microscopic analysis; assay type: functional, cell-based
[10] = molecular target: Mitogen-activated protein kinase 8 (Homo sapiens) (UniProt P45983); test: Inhibition of recombinant full-length human JNK1alpha1 at 1 uM using ATF2 as substrate measured after 40 mins in presence of [gamma33P]ATP by scintillation counting method relative to control
[11] = system: SNF-related serine/threonine-protein kinase (Homo sapiens), Q9NRH2 [UNDEFINED MUTATION]; test: Inhibition of human SNRK E97G/P116A mutant (1 to 505 residues) at 1 uM using KKLRRTLSFAEPG as substrate measured after 40 mins in presence of [gamma33P]ATP by scintillation counting method relative to control; how it was run: as §1
[12] = system: Receptor tyrosine-protein kinase erbB-2 (Homo sapiens), P04626 [G778D]; test: Inhibition of recombinant human ErbB2 (676 to end residues) G778D mutant at 1 uM using poly(Glu, Tyr) 4:1 as substrate measured after 40 mins in presence of [gamma33P]ATP by scintillation counting method relative to control
[13] = molecular target: Mitogen-activated protein kinase kinase kinase kinase 2 (Homo sapiens) (UniProt Q12851); test: Inhibition of recombinant human GCK (1 to 473 residues) at 1 uM using myelin basic protein as substrate measured after 40 mins in presence of [gamma33P]ATP by scintillation counting method relative to control
[14] = species: Homo sapiens; test: Inhibition of recombinant full-length human pkb-alpha S478G mutant at 1 uM using GRPRTSSFAEGKK as substrate measured after 40 mins in presence of [gamma33P]ATP by scintillation counting method relative to control
[15] = system: A549; test: Induction of apoptosis in human A549 cells assessed as late apoptotic cells at 1 uM after 48 hrs by AnnexinV-FITC/PI staining-based flow cytometric analysis (reference value: 7.66%); assay type: functional
[16] = molecular target: Tyrosine-protein kinase Fer (Homo sapiens) (UniProt P16591); test: Inhibition of recombinant human FER (541 to end residues) at 1 uM using KKKSPGEYVNIEFG as substrate measured after 40 mins in presence of [gamma33P]ATP by scintillation counting method relative to control
[17] = molecular target: Dual specificity mitogen-activated protein kinase kinase 6 (Homo sapiens) (UniProt P52564); test: Inhibition of recombinant human MKK6 (4 to end residues) at 1 uM using unactive SAPK2a as substrate measured after 40 mins in presence of [gamma33P]ATP by scintillation counting method relative to control
[18] = molecular target: MAPK/MAK/MRK overlapping kinase (Homo sapiens) (UniProt Q9UQ07); test: Inhibition of recombinant human MOK (1 to 343 residues) at 1 uM using RSRSRSRSRSRSRSR as substrate measured after 40 mins in presence of [gamma33P]ATP by scintillation counting method relative to control
[19] = molecular target: Serine/threonine-protein kinase MRCK beta (Homo sapiens) (UniProt Q9Y5S2); test: Inhibition of recombinant human MRCKbeta (1 to 473 residues) at 1 uM using KKRNRTLTV as substrate measured after 40 mins in presence of [gamma33P]ATP by scintillation counting method relative to control
[20] = species: Homo sapiens; test: Inhibition of recombinant human DDR1 V833L mutant (492 to end residues) at 1 uM using KKKSPGEYVNIEFG as substrate measured after 40 mins in presence of [gamma33P]ATP by scintillation counting method relative to control
[21] = system: Ribosomal protein S6 kinase beta-1 (Homo sapiens), P23443 [T412E]; test: Inhibition of recombinant full-length human p70S6K (1 to 421 residues) T412E mutant at 1 uM using KKRNRTLTV as substrate measured after 40 mins in presence of [gamma33P]ATP by scintillation counting method relative to control
[22] = molecular target: Cyclin-dependent kinase 1/cyclin B1 (Homo sapiens) (UniProt P06493+P14635); test: Inhibition of recombinant full-length human CDK1/cyclinB at 1 uM using Histone H1 as substrate measured after 40 mins in presence of [gamma33P]ATP by scintillation counting method relative to control; assay type: protein-complex assay
[23] = molecular target: Serine/threonine-protein kinase PLK1 (Homo sapiens) (UniProt P53350); test: Inhibition of full length human PLK1 at 1 uM using casein as substrate measured after 40 mins in presence of [gamma33P]ATP by scintillation counting method

Sequence of MAPK/MAK/MRK overlapping kinase (Homo sapiens) (Q9UQ07 whole entry, the tested form may be a part): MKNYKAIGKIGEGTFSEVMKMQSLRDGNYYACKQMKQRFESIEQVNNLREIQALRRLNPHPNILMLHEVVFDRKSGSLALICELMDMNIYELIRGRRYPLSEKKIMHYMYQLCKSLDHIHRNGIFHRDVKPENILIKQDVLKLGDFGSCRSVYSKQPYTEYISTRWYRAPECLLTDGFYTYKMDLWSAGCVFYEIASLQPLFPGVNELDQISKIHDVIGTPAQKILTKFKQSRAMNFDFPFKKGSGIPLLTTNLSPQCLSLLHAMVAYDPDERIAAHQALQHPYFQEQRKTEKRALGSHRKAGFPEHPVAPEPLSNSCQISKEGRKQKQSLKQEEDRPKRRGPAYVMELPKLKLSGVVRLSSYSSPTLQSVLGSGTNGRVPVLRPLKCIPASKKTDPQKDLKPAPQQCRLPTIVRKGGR
Sequence of Ribosomal protein S6 kinase beta-1 (Homo sapiens), P23443 [T412E] (P23443 whole entry T412E, looked up, the tested form may be a part): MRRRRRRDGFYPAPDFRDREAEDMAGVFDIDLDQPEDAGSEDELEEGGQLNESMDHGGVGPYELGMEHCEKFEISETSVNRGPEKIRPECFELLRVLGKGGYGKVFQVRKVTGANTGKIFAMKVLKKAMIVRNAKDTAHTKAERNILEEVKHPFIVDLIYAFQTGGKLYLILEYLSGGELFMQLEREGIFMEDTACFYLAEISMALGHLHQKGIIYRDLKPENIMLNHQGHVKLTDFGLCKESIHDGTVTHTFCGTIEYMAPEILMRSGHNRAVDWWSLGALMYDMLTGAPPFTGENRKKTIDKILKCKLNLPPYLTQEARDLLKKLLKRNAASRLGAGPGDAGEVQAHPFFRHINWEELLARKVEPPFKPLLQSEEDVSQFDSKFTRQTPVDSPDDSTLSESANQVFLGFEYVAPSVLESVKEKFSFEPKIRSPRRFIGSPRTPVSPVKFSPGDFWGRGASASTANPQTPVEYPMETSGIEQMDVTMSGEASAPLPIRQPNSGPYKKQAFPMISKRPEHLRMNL
Sequence of Cyclin-dependent kinase 1/cyclin B1 (Homo sapiens) (P06493 whole entry, looked up): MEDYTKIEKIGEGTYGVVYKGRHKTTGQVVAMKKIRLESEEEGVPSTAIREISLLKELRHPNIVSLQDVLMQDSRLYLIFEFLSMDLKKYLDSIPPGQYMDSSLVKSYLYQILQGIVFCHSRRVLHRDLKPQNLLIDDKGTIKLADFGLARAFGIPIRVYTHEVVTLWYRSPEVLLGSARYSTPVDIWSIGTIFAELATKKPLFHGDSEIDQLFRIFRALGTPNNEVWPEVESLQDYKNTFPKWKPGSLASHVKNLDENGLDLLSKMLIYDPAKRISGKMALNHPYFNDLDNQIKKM
Sequence of Cyclin-dependent kinase 1/cyclin B1 (Homo sapiens) (P14635 whole entry, looked up): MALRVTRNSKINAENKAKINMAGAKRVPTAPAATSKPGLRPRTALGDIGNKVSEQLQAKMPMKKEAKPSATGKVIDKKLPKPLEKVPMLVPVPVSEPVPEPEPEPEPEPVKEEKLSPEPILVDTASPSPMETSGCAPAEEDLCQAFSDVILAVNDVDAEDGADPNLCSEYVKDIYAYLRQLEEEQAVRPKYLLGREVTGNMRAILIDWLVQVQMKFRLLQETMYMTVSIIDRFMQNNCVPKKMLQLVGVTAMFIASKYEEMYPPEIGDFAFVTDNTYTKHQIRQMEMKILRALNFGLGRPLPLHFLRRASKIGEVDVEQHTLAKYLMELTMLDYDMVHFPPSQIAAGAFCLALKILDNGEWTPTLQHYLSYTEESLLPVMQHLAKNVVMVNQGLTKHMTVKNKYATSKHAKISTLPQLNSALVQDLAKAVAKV
Sequence of Serine/threonine-protein kinase MRCK beta (Homo sapiens) (Q9Y5S2 whole entry, the tested form may be a part): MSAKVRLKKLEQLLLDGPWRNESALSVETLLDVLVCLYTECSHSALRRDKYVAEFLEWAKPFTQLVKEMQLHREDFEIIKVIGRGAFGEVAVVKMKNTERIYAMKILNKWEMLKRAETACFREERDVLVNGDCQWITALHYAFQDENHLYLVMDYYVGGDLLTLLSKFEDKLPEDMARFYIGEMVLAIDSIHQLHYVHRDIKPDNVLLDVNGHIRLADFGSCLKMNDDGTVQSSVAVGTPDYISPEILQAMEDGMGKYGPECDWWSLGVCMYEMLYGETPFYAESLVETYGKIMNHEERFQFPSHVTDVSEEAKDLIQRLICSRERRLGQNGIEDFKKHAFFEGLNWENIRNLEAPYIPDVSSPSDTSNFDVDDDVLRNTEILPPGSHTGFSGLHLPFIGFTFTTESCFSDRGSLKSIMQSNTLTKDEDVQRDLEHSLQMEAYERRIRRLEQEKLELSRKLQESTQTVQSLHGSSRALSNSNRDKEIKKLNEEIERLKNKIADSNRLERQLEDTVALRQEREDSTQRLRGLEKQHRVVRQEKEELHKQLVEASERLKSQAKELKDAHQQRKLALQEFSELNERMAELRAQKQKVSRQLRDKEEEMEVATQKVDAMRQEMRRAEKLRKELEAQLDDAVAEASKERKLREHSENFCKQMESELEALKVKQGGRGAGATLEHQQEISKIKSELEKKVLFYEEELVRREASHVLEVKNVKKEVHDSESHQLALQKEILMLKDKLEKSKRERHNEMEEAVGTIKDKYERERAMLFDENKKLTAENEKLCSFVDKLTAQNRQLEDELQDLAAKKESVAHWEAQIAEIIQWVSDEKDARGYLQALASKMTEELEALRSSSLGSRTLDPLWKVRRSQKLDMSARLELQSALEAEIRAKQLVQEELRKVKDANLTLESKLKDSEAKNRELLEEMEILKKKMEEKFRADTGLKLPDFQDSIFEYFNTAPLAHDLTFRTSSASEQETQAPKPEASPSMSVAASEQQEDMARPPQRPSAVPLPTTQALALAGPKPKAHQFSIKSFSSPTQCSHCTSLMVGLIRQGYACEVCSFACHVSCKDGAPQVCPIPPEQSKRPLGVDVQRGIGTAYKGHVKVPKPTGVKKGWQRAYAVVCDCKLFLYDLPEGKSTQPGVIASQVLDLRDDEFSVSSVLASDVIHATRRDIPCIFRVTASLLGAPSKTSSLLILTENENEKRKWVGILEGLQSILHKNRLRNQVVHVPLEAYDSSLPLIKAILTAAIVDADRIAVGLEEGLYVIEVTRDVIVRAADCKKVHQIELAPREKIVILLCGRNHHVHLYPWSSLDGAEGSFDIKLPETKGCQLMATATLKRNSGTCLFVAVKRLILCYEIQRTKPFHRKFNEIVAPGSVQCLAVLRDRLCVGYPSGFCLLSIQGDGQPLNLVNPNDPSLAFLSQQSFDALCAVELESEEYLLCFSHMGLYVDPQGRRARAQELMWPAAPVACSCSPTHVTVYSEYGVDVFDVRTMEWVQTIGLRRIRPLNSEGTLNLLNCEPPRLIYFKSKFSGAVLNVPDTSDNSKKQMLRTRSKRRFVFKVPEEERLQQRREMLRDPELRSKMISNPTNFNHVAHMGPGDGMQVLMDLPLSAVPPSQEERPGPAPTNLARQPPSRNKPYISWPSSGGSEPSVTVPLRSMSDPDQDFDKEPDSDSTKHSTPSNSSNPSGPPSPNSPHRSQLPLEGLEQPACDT
Sequence of SNF-related serine/threonine-protein kinase (Homo sapiens), Q9NRH2 [UNDEFINED MUTATION] (Q9NRH2 whole entry, looked up, stated change not applied, the tested form may be a part): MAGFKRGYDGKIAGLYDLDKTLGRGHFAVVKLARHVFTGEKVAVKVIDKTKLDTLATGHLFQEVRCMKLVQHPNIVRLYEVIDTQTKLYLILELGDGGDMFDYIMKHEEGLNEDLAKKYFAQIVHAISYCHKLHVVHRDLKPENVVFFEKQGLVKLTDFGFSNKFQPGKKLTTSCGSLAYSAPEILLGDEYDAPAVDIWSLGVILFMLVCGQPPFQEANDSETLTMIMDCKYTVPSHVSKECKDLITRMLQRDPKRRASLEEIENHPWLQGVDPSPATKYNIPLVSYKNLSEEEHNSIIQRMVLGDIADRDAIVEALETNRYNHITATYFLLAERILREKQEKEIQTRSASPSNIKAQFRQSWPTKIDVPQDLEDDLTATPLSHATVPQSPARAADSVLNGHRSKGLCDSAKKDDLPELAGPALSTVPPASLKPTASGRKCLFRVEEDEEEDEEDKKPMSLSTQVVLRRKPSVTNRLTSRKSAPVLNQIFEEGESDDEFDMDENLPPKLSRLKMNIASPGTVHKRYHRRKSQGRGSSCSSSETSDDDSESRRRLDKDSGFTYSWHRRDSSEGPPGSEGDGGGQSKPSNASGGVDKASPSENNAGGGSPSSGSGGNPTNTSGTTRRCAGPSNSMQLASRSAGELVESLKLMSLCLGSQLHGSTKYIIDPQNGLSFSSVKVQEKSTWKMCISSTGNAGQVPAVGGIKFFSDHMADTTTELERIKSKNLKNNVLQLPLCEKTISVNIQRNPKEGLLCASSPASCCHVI
Sequence of TGF-beta receptor type-1 (Homo sapiens), P36897 [T204D] (P36897 whole entry T204D): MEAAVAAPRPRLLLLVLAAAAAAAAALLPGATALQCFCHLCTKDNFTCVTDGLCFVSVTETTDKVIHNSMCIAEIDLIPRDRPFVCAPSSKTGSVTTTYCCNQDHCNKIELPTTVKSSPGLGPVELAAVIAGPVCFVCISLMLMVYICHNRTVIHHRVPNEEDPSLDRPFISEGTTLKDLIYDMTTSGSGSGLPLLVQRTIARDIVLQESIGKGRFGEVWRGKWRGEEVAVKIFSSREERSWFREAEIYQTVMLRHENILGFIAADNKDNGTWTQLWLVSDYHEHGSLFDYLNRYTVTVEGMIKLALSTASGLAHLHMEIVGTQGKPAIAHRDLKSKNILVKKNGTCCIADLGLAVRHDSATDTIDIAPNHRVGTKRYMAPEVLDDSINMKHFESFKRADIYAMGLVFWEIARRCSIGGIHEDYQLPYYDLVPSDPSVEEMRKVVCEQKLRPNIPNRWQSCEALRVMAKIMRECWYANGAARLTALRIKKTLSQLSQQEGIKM
Sequence of Dual specificity mitogen-activated protein kinase kinase 6 (Homo sapiens) (P52564 whole entry, the tested form may be a part): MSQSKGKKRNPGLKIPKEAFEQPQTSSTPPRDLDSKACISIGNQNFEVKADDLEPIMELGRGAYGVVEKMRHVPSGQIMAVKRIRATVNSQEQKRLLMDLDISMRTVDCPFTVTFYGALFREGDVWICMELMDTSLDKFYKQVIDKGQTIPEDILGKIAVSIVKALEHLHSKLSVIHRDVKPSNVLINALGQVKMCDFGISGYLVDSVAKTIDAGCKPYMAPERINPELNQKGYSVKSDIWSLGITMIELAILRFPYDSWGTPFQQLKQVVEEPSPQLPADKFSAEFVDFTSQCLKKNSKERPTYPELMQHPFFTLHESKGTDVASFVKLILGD

Work on `CN(C)C(=O)c1cc2cnc(Nc3ccc(NC(=O)CCCCCCCN=C=S)cc3)nc2n1C1CCCC1` yielded an inhibition [1] of 9%, an inhibition [2] of 86% and an inhibition [3] of 72%. For the same compound, the inhibition [4] was 13%, the inhibition [5] was 13% and the inhibition [6] was 37%. The inhibition [7] was “Dose-dependent effect”, the inhibition [8] was 23% and the inhibition [9] was “Dose-dependent effect”. The inhibition [10] was 4%, the inhibition [11] was 7% and the inhibition [12] was -1%. The inhibition [13] was 81%, the inhibition [14] was 5% and the Activity [15] was 16.4%. It also gave an inhibition [16] of 7%, an inhibition [17] of 30% and an inhibition [18] of 21%. For the same compound, the inhibition [19] was 7%, the inhibition [20] was 47% and the inhibition [21] was 40%. The inhibition [22] was 58% and the inhibition [23] was -2%.
